According to ChEMBL document CHEMBL4152311, “Structure-activity relationship studies and pharmacological characterization of N5-heteroarylalkyl-substituted-2-(2-furanyl)thiazolo[5,4-d]pyrimidine-5,7-diamine-based derivatives as inverse agonists at human A2A adenosine receptor” (Eur J Med Chem, 2018):

Experiments:
[1] = biological target: T1, Adenosine receptor A1 (Homo sapiens) (UniProt P30542); test: Inverse agonist activity at human adenosine A1 receptor expressed in CHO cells assessed as cAMP accumulation at 10 uM measured after 150 mins in presence of [3H]cAMP by scintillation counting method relative to control; format: functional, cell-based
T1 sequence (whole entry): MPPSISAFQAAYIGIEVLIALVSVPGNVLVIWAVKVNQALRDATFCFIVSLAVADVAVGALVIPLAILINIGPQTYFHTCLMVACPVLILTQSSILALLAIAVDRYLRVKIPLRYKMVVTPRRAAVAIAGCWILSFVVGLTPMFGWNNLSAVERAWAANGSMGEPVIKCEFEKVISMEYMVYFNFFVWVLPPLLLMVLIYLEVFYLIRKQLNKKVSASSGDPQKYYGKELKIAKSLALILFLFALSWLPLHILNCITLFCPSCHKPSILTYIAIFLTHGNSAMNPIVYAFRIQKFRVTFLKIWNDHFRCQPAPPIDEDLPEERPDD
In short: (§1)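 Intact CHO cells expressing human A1, A2B or A3 receptor (grown in DMEM F12) exposed to test compound at 10 μM under basal conditions, no agonist; cAMP measured by competitive protein binding with [3H]-cAMP. Result as percent of basal cAMP (basal = 100%); mean ± SEM.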

[2] = biological target: T2, Adenosine receptor A3 (Homo sapiens) (UniProt P0DMS8); test: Inverse agonist activity at human adenosine A3 receptor expressed in CHO cells assessed as cAMP accumulation at 10 uM measured after 150 mins in presence of [3H]cAMP by scintillation counting method relative to control; format: functional, cell-based; in short: as §1
T2 sequence (whole entry): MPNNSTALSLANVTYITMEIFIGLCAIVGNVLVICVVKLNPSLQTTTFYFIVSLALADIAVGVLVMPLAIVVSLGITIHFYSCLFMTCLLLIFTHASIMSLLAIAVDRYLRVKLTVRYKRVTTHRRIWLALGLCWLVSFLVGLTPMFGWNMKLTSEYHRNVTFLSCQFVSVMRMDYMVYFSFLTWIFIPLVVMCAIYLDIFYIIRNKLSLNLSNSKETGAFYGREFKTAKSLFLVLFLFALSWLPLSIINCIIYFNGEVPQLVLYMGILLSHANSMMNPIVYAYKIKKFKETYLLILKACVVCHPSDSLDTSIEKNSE

[3] = biological target: T3, Adenosine receptor A2b (Homo sapiens) (UniProt P29275); test: Inverse agonist activity at human adenosine A2B receptor expressed in CHO cells assessed as cAMP accumulation at 10 uM measured after 150 mins in presence of [3H]cAMP by scintillation counting method relative to control; format: functional, cell-based; in short: as §1
T3 sequence (whole entry): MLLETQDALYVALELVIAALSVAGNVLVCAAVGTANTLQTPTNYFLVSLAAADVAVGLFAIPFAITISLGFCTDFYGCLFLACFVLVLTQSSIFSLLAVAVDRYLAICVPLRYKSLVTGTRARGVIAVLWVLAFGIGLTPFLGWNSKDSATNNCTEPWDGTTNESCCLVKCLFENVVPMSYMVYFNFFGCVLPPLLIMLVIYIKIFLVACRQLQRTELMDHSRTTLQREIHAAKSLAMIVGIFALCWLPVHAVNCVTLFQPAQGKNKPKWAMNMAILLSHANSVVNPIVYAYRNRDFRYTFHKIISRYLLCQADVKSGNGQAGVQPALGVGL

[4] = biological target: T4, Adenosine receptor A2a (Homo sapiens, UniProt P29274); test: Displacement of [3H]ZM241385 from human adenosine A2A receptor expressed in CHO cell membranes measured after 60 mins by scintillation counting method
[5] = biological target: T5, Adenosine receptor A1 (Homo sapiens, UniProt P30542); test: Displacement of [3H]DPCPX from human adenosine A1 receptor expressed in CHO cell membranes measured after 90 mins by scintillation counting method
T5 sequence (P30542 whole entry): T1 sequence (whole entry)

[6] = biological target: T6, Adenosine receptor A3 (Homo sapiens, UniProt P0DMS8); test: Displacement of [125I]AB-MECA from human adenosine A3 receptor expressed in CHO cell membranes measured after 120 mins by scintillation counting method
T6 sequence (P0DMS8 whole entry): T2 sequence (whole entry)
In short: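 Membranes from CHO cells transfected with the human receptor (A1 or A3) competed against [3H]DPCPX (A1) or [125I]AB-MECA (A3) over a range of test concentrations, per earlier-described method; percent inhibition taken at 10 μM.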

[7] = biological target: T7, Adenosine receptor A2b (Homo sapiens, UniProt P29275); test: Antagonist activity at human adenosine A2B receptor expressed in CHO cells assessed as inhibition of NECA-stimulated cAMP accumulation measured after 150 mins in presence of [3H]cAMP by scintillation counting method
T7 sequence (P29275 whole entry): T3 sequence (whole entry)

[8] = biological target: T4, Adenosine receptor A2a; test: Inverse agonist activity at human adenosine A2A receptor expressed in CHO cells assessed as inhibition of cAMP accumulation measured after 150 mins in presence of [3H]cAMP by scintillation counting method; format: functional, cell-based
[9] = biological target: T4, Adenosine receptor A2a; test: Antagonist activity against human adenosine A2A receptor expressed in CHO cells assessed as inhibition of CGS21680-stimulated cAMP accumulation measured after 150 mins in presence of [3H]cAMP by scintillation counting method; format: functional, cell-based

T4 sequence (P29274 whole entry): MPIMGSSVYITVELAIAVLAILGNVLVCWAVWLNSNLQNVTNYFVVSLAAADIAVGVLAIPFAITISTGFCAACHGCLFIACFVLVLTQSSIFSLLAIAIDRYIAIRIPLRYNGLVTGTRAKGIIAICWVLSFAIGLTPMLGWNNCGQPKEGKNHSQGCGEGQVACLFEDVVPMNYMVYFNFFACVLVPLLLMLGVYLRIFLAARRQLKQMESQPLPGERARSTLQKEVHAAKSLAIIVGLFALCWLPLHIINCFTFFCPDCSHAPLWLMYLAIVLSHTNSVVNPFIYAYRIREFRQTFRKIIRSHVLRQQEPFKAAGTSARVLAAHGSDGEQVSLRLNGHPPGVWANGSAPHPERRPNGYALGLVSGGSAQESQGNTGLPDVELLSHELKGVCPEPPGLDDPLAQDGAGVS

Activity [1]	Activity [2]	Activity [3]	KiH [4]	KiL [4]	Ki [5]	Ki [4]	Ki [6]	IC50 [7]	IC50 [8]	IC50 [9]	SMILES
103%	102%	103%	–	–	–	–	–	–	–	–	Nc1nc(NCc2ccncc2)nc2sc(-c3ccco3)nc12
96%	100%	97%	217 fM	0.68 nM	–	–	–	–	–	–	Nc1nc(NCc2cccnc2)nc2sc(-c3ccco3)nc12
103%	101%	98%	–	–	–	–	–	–	–	–	Nc1nc(NCc2ccccn2)nc2sc(-c3ccco3)nc12
101%	104%	101%	39 fM	1.73 nM	–	–	–	–	–	–	Nc1nc(NCc2ccco2)nc2sc(-c3ccco3)nc12
–	–	–	–	–	71 nM	34 nM	15.3 nM	91 nM	–	–	Cc1ccc(-c2nc3c(N)nc(NCc4cccs4)nc3s2)o1
–	–	–	–	–	70 nM	144 nM	160 nM	120 nM	–	–	COc1cccc(CNc2nc(N)c3nc(-c4ccc(C)o4)sc3n2)c1
102%	98%	102%	–	–	–	–	–	–	–	–	Nc1nc(NCc2cnccn2)nc2sc(-c3ccco3)nc12
95%	97%	103%	–	–	–	–	–	–	–	–	Nc1nc(NCCc2ccco2)nc2sc(-c3ccco3)nc12
98%	96%	99%	10.7 fM	3.82 nM	–	–	–	–	–	–	Nc1nc(NCc2cccs2)nc2sc(-c3ccco3)nc12
97%	99%	96%	–	–	73 nM	10.1 nM	38 nM	547 nM	13.2 nM	17.6 nM	Nc1nc(NCc2cccs2)nc2sc(-c3cccs3)nc12
100%	94%	99%	10.6 fM	18 nM	–	–	–	–	–	–	Nc1nc(NCCc2cccs2)nc2sc(-c3ccco3)nc12
99%	103%	106%	–	–	17.3 nM	2.24 nM	275 nM	4570 nM	3.36 nM	4.41 nM	COc1ccccc1CNc1nc(N)c2nc(-c3cccs3)sc2n1
102%	102%	97%	–	–	–	–	–	–	–	–	Nc1nc(NCCc2cccnc2)nc2sc(-c3ccco3)nc12
–	–	–	–	–	29 nM	20 nM	141 nM	389 nM	–	–	COc1ccccc1CNc1nc(N)c2nc(-c3ccc(C)o3)sc2n1
101%	105%	–	–	–	–	–	–	–	–	–	Nc1nc(NCCc2ccc(O)cc2)nc2nc(-c3ccco3)nn12
98%	105%	99%	–	–	–	–	–	–	–	–	Nc1nc(NCc2ccsc2)nc2sc(-c3ccco3)nc12
–	–	–	–	–	37 nM	22 nM	430 nM	2770 nM	–	–	COc1cccc(CNc2nc(N)c3nc(-c4cccs4)sc3n2)c1
